{
  "source": "paper PMC2825290",
  "about": "(ACS chemical biology, 2010)",
  "key": {"[1]": {"system": "dorsoventral (DV) axis of zebrafish embryos (BMPR-I inhibition)", "test": "Zebrafish embryo dorsalization", "assay_type": "in vivo", "conditions": "for Dorsalization (EC100, μM): zebrafish embryos treated from 3-hpf, concentration when 100% of treated embryos are severely dorsalized, at least 20 embryos per condition"}, "[2]": {"system": "VEGF-stimulated Flk1 phosphorylation", "test": "Western blot, VEGF-stimulated Flk1 phosphorylation in BAEC", "assay_type": "cell-based, bovine"}, "[3]": {"system": "zebrafish embryos", "test": "Zebrafish embryo nonspecific toxicity", "conditions": "for Early lethality at 20 μM: administered at 3-hpf"}, "[4]": {"system": "intersomitic vessel (ISV) formation in Tg(Fli:EGFP)y1 embryos (VEGFR-2 inhibition)", "test": "Zebrafish intersomitic vessel", "assay_type": "in vivo", "conditions": "for Effect on ISV formation (words, no concentration given): ISV visualized at 48-hpf"}, "[5]": {"system": "BMP4-induced Smad 1/5/8 phosphorylation", "test": "Western blot, BMP4-induced Smad1/5/8 phosphorylation in HEK293 cells", "assay_type": "cell-based", "conditions": "BMP4 50 ng/ml"}, "[6]": {"target": "T1, human TGFβ type-I receptor activin receptor-like kinase 5 (Alk5/TGFβR1) (Homo sapiens, UniProt P36897)", "T1 sequence (P36897 34-503)": "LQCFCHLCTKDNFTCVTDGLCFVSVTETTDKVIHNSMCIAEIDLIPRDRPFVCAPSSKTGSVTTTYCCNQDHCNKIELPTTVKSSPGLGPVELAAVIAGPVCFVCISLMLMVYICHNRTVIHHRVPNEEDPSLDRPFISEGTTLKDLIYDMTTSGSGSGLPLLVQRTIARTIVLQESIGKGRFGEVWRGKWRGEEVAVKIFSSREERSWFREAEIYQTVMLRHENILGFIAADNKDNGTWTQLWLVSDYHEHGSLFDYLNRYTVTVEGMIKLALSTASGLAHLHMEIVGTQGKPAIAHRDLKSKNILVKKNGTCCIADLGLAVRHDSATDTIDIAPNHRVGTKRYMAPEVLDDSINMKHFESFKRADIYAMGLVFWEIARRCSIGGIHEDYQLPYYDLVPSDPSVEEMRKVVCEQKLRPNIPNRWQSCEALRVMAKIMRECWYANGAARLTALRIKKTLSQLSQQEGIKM", "test": "In vitro kinase assay ALK5", "assay_type": "biochemical", "conditions": "purified human enzyme, 10 μM ATP"}, "[7]": {"target": "human VEGF type-II receptor (KDR/Flk-1/VEGFR2) (Homo sapiens, UniProt P35968)", "sequence (P35968 20-1356)": "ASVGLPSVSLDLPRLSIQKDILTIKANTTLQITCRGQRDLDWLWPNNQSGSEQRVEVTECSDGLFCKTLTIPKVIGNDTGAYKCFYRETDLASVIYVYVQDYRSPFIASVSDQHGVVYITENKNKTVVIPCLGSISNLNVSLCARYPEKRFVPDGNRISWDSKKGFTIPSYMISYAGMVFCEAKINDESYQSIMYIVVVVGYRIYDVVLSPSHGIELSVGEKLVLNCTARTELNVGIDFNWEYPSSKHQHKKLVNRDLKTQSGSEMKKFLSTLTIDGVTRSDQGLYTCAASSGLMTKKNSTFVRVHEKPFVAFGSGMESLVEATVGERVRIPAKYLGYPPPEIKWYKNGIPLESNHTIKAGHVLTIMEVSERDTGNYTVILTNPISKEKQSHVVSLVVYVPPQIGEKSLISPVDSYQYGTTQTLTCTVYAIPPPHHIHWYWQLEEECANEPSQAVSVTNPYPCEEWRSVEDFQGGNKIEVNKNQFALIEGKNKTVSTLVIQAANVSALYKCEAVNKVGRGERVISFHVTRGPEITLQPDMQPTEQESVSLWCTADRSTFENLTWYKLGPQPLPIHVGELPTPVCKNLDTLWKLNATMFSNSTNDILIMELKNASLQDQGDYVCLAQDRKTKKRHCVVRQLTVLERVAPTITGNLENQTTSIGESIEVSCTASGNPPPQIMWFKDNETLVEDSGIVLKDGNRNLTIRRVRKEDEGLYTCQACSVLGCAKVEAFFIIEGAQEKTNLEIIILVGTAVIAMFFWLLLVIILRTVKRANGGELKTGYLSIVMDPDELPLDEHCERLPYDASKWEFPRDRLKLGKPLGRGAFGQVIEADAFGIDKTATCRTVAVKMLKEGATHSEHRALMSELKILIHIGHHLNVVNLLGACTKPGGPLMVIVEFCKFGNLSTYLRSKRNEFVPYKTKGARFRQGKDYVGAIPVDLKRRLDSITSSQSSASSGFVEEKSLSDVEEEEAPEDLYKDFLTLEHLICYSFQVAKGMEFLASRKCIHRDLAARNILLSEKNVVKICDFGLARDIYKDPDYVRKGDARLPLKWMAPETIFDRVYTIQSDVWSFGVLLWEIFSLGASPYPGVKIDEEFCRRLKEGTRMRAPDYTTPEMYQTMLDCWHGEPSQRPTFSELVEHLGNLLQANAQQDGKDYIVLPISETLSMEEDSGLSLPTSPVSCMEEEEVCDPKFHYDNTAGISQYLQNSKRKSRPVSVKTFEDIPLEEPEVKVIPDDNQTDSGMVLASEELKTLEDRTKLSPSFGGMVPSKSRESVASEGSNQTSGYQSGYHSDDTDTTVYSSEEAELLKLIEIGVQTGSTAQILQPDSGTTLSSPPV", "test": "In vitro kinase assay KDR", "assay_type": "biochemical"}, "[8]": {"system": "caALK6", "test": "BMP reporter subtype analysis, caALK6", "assay_type": "cell-based", "conditions": "C2C12BRA cells transfected with constitutively active ALK6"}, "[9]": {"system": "BMP-responsive C2C12BRA cells (Id1 promoter-firefly luciferase reporter), BMP4", "test": "BMP-responsive luciferase reporter assay", "assay_type": "cell-based", "conditions": "read-out: IC50 in BMP-responsive luciferase reporter assay"}, "[10]": {"system": "BMP4-induced p38 MAPK phosphorylation", "test": "Western blot, BMP4-induced p38 MAPK phosphorylation in HEK293 cells", "assay_type": "cell-based", "how_it_was_run": "(§1)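 Confluent HEK293 cells were serum-starved, then pretreated with the test compound or DMSO for 30 min. They were then stimulated for 30 min with Activin-A at 40 ng/ml (p-Smad2) or BMP4 at 50 ng/ml (p-p38 MAPK). Cells were lysed with protease and phosphatase inhibitors, and lysates were run on SDS-PAGE and transferred to PVDF. Phospho-proteins were detected by infrared-dye secondary antibodies.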"}, "[11]": {"target": "human platelet-derived growth factor receptor-β (PDGFRβ) (Homo sapiens, UniProt P09619)", "sequence (P09619 33-1106)": "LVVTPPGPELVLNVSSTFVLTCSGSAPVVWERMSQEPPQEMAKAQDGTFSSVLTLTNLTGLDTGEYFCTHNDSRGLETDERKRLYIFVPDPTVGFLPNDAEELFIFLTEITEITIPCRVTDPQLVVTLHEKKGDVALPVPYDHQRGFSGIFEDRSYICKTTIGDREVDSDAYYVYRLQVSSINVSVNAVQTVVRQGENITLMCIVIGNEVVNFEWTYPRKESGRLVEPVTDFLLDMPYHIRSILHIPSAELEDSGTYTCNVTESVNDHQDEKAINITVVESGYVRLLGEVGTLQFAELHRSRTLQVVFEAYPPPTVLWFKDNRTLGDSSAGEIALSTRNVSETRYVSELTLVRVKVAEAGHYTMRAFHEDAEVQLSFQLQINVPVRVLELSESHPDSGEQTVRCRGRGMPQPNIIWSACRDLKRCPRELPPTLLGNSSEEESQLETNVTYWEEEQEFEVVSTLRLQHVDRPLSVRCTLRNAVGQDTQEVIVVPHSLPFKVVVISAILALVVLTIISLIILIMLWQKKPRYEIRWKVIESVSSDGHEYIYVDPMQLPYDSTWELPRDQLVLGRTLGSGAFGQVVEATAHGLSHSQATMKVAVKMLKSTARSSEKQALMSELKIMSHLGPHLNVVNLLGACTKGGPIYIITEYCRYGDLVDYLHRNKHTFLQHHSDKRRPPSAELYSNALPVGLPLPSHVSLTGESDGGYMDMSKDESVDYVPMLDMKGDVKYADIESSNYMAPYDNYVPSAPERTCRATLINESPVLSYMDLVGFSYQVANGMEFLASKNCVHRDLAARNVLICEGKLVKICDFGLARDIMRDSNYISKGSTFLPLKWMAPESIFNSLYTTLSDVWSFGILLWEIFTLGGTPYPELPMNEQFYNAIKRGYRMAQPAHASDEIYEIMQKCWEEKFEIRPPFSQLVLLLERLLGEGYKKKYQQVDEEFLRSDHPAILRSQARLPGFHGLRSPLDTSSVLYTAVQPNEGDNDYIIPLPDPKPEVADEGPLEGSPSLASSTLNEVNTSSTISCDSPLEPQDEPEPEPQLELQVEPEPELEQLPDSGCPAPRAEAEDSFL", "test": "In vitro kinase assay PDGFRβ", "assay_type": "biochemical", "conditions": "purified human enzyme, 10 μM ATP"}, "[12]": {"system": "Activin A-induced Smad2 phosphorylation", "test": "Western blot, Activin A-induced Smad2 phosphorylation in HEK293 cells", "assay_type": "cell-based", "conditions": "Activin-A 40 ng/ml", "how_it_was_run": "as §1"}, "[13]": {"target": "human AMP-activated protein kinase (AMPK/A1/B1/G1) (Homo sapiens, UniProt Q13131)", "sequence (Q13131 whole entry)": "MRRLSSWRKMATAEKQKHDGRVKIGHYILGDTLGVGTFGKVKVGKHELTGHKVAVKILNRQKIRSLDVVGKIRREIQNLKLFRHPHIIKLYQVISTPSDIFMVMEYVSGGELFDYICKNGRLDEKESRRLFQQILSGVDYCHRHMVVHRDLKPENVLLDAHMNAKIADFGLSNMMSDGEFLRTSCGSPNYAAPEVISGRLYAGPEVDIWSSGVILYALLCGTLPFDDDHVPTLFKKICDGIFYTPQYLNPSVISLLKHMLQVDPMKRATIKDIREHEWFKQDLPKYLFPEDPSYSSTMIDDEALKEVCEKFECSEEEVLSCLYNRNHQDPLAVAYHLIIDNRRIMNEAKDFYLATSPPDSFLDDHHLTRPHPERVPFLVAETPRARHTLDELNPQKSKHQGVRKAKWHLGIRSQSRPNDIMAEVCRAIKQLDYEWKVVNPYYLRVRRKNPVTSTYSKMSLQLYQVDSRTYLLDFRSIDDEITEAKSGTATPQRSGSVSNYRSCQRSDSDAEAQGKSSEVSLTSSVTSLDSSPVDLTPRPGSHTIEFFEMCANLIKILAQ", "sequence (Q9Y478 whole entry partner)": "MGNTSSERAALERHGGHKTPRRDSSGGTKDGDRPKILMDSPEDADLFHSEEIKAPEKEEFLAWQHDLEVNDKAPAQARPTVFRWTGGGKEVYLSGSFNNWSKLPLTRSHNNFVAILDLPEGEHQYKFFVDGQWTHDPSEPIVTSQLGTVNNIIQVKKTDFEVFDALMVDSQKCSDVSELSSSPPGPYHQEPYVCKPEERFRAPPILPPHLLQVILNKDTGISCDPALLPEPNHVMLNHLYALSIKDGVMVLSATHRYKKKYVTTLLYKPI", "sequence (P54619 whole entry partner)": "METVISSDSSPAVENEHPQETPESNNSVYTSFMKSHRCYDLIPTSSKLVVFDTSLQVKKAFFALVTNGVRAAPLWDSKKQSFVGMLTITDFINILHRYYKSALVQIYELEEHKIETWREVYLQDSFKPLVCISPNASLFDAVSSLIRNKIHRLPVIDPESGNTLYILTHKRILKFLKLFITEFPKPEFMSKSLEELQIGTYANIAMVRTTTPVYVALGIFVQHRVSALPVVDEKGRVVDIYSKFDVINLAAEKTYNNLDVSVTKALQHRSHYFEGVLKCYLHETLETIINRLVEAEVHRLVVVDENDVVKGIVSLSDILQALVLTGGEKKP", "test": "In vitro kinase assay AMPK", "assay_type": "biochemical", "conditions": "purified human enzyme, 10 μM ATP"}, "[14]": {"target": "caALK3 (Homo sapiens, UniProt P36894, Q233D)", "sequence (P36894 24-532 Q233D)": "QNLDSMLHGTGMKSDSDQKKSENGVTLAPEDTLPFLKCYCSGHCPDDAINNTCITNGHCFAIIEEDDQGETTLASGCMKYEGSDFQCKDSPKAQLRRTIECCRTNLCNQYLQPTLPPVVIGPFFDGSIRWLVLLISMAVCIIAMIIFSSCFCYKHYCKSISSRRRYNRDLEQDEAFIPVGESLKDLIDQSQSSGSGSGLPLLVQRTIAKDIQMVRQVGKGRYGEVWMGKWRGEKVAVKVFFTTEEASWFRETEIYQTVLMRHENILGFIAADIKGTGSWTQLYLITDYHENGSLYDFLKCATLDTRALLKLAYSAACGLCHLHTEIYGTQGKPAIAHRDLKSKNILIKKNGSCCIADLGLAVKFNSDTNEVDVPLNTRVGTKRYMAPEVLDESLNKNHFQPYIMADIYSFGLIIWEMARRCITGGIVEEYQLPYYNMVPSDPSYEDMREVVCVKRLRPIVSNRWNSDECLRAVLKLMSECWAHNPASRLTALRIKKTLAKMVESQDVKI", "test": "BMP reporter subtype analysis, caALK3", "assay_type": "cell-based"}, "[15]": {"system": "human umbilical vein endothelial cells (HUVEC)", "test": "Endothelial tubule formation", "assay_type": "cell-based", "conditions": "15hr incubation", "how_it_was_run": "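HUVECs were maintained in EGM-2 on 0.2% gelatin-coated dishes. 1.5 ×10^4 cells were plated on wells pre-coated with extracellular matrix gel and treated with the test compound or DMSO. After 15 hr incubation, tubular network formation was examined by inverted light microscopy.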"}, "[16]": {"system": "VEGF-induced phosphorylation of AKT", "test": "Western blot, VEGF-stimulated Akt phosphorylation in BAEC", "assay_type": "cell-based, bovine", "how_it_was_run": "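Bovine aortic endothelial cells were grown in DMEM with 10% FBS on 0.2% gelatin-coated dishes. Confluent cells were serum-starved for 18–24 hrs, treated with the test compound or DMSO for 30 min, then stimulated for 8 min with 50 ng/ml VEGF165. Lysates, prepared with protease and phosphatase inhibitors, were immunoblotted for p-AKT and total AKT with infrared-dye detection.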"}},
  "note": "Entries after “also recorded” stand apart in the source; their conditions may differ.",
  "data": [
    {"compound": "c1cc(-c2cnn3cc(-c4ccc(OCCN5CCCCC5)cc4)cnc23)ccn1", "note": "[DM, dorsomorphin, reference compound]", "values": [
      {"measurement": "Dorsalization at 2 μM", "setting": "[1]; 2 μM, administered at 3-hpf", "value": "dorsalized zebrafish embryos"},
      {"measurement": "Effect on VEGF-stimulated Flk1 phosphorylation", "setting": "[2]; 50ng/ml VEGF165", "value": "suppressed VEGF-dependent Flk1 phosphorylation in a dose-dependent manner"},
      {"measurement": "Effect on VEGF-stimulated Flk1 phosphorylation", "setting": "[2]; 50ng/ml VEGF165, listed as dorsomorphin", "value": "inhibited the VEGF-stimulated Flk1 phosphorylation in a dose-dependent manner"},
      {"measurement": "Early lethality at 20 μM", "setting": "[3]", "value": "substantial early lethality"},
      {"measurement": "Effect on ISV formation at 10 μM", "setting": "[4]; administered at 12-hpf", "value": "blocked intersomitic vessel (ISV) formation"},
      {"measurement": "Effect on ISV formation at 10 μM", "setting": "[4]; administered at 12-hpf, listed as dorsomorphin", "value": "completely inhibited ISV formation"}
    ]},
    {"compound": "CC(C)Oc1ccc(-c2cnc3c(-c4ccnc5ccccc45)cnn3c2)cc1", "note": "[DMH1, 4-(6-(4-isopropoxyphenyl)pyrazolo[1,5-a]pyrimidin-3-yl)quinoline]", "values": [
      {"measurement": "Effect on BMP-induced Smad1/5/8 activation", "setting": "[5]", "value": "selectively inhibited the BMP-induced Smad1/5/8 activation; also recorded: blocked BMP4-induced Smad 1/5/8 phosphorylation"},
      {"measurement": "IC50 ALK5 (TGFβR-I)", "setting": "[6]", "value": "without any detectable inhibition"},
      {"measurement": "Dorsalization at 0.2 μM", "setting": "[1]; 0.2 μM, treated from 3-hpf", "value": "caused severe dorsalization"},
      {"measurement": "Effect on VEGF-stimulated Flk1 phosphorylation", "setting": "[2]; 50ng/ml VEGF165", "value": "no effect on VEGF-induced Flk1 phosphorylation"},
      {"measurement": "IC50", "setting": "[7]", "value": "> 30000", "unit": "nM"},
      {"measurement": "IC50 KDR (VEGFR2)", "setting": "[7]; purified human enzyme, 10 μM ATP", "value": "without any detectable inhibition"},
      {"measurement": "Effect on signaling by caALK6", "setting": "[8]", "value": "negligible effect on signaling by caALK6"},
      {"measurement": "IC50", "setting": "[9]", "value": "~100", "unit": "nM"},
      {"measurement": "Effect on BMP4-induced p38 MAPK phosphorylation", "setting": "[10]", "value": "no effect"},
      {"measurement": "IC50 PDGFRβ", "setting": "[11]", "value": "without any detectable inhibition"},
      {"measurement": "Effect on Activin A-induced Smad2 phosphorylation", "setting": "[12]", "value": "no effect"},
      {"measurement": "IC50 AMPK", "setting": "[13]", "value": "without any detectable inhibition"},
      {"measurement": "Effect on ISV formation at 100 μM", "setting": "[4]; 100 μM, treated from 12-hpf", "value": "no effect on ISV formation"},
      {"measurement": "Effect on ISV formation (words, no concentration given)", "setting": "[4]; administered at 12-hpf", "value": "did not have any detectible effect on ISV formation"},
      {"measurement": "IC50", "setting": "[14]", "value": "< 500", "unit": "nM"}
    ]},
    {"compound": "c1ccc2c(-c3cnn4cc(-c5ccc(OCCN6CCOCC6)cc5)cnc34)ccnc2c1", "note": "[DMH2, 4-(2-(4-(3-(quinolin-4-yl)pyrazolo[1,5-a]pyrimidin-6-yl)phenoxy)ethyl)morpholine]", "values": [
      {"measurement": "Dorsalization (EC100, μM)", "setting": "[1]", "value": "~0.1", "unit": "µM"},
      {"measurement": "Nonspecific developmental effects", "setting": "[3]; at higher concentrations", "value": "caused nonspecific developmental effects at higher concentrations"},
      {"measurement": "IC50", "setting": "[9]", "value": "~20", "unit": "nM"},
      {"measurement": "Effect on ISV formation (words, no concentration given)", "setting": "[4]; administered at 12-hpf", "value": "did not have any detectible effect on ISV formation"}
    ]},
    {"compound": "CN(C)CCCOc1ccc(-c2cnc3c(-c4ccnc5ccccc45)cnn3c2)cc1", "note": "[DMH3, N,N-dimethyl-3-(4-(3-(quinolin-4-yl)pyrazolo[1,5-a]pyrimidin-6-yl)phenoxy)propan-1-amine]", "values": [
      {"measurement": "Dorsalization (EC100, μM)", "setting": "[1]", "value": "~1", "unit": "µM"},
      {"measurement": "IC50", "setting": "[9]", "value": "~7", "unit": "nM"},
      {"measurement": "Effect on ISV formation (words, no concentration given)", "setting": "[4]; administered at 12-hpf", "value": "did not have any detectible effect on ISV formation"}
    ]},
    {"compound": "c1ccc(-c2cnn3cc(-c4ccc(OCCN5CCOCC5)cc4)cnc23)cc1", "note": "[DMH4, 4-(2-(4-(3-phenylpyrazolo[1,5-a]pyrimidin-6-yl)phenoxy)ethyl)morpholine]", "values": [
      {"measurement": "Effect on dorsoventral axis at 50 μM", "setting": "[1]; 50 μM, treated from 3-hpf", "value": "no effect on dorsoventral axis"},
      {"measurement": "Effect on DV axis (words, no concentration given)", "setting": "[1]; administered at 3-hpf", "value": "no discernable effect on DV axis"},
      {"measurement": "Dorsalization (EC100, μM)", "setting": "[1]", "value": "No (>50) μM"},
      {"measurement": "Effect on VEGF-stimulated Flk1 phosphorylation", "setting": "[2]; 50ng/ml VEGF165", "value": "effectively blocked VEGF-stimulated phosphorylation; also recorded: blocked VEGF-induced phosphorylation"},
      {"measurement": "Effect on tubular network formation at 1 μM", "setting": "[15]", "value": "effectively blocked angiogenesis; also recorded: blocked VEGF-induced tubular network formation"},
      {"measurement": "Effect on ISV and SIV formation at 1 μM", "setting": "[4]; 1 μM", "value": "disrupted both ISV and SIV formation"},
      {"measurement": "Effect on ISV formation (words, no concentration given)", "setting": "[4]; administered at 12-hpf", "value": "caused significant defects in the ISV and the subintestinal vessel (SIV)"},
      {"measurement": "Effect on VEGF-stimulated Akt phosphorylation", "setting": "[16]", "value": "effectively blocked VEGF-stimulated phosphorylation; also recorded: blocked VEGF-induced phosphorylation"}
    ]},
    {"compound": "c1ccc2c(-c3cnn4cc(-c5ccc(N6CCNCC6)cc5)cnc34)ccnc2c1", "note": "[LDN-193189, reference compound]", "values": [
      {"measurement": "Dorsalization (EC100, μM)", "setting": "[1]", "value": 3, "unit": "µM"},
      {"measurement": "Early lethality at 20 μM", "setting": "[3]", "value": "substantial early lethality"},
      {"measurement": "Effect on ISV formation at 20 μM", "setting": "[4]; 20 μM, administered at 12-hpf", "value": "significantly inhibited ISV formation"}
    ]}
  ]
}
